Measurements published in ChEMBL document CHEMBL1124429, “Heterocyclic analogues of benzamide antiarrhythmic agents” (J Med Chem, 1989).
“And” between values parts separate entries of the source, which are not always exact repeats. Identical values can stand only once. Each block holds one compound with its values, some of them ahead of it.

Assays:
Canis familiaris [1] = species on record: Canis familiaris; assay: Percent change from control in the rate of rise of phase 0 of the action potential at 10 uM concentration on Canine Purkinje fibers; value ranges from 8.0-4.0; design: species or system Canis lupus familiaris, Purkinje fiber; conditions: dog
Canis familiaris [2] = species on record: Canis familiaris; assay: The maximum change from control in the rate of rise of phase 0 of the action potential at 10 uM concentration on Canine Purkinje fibers.; design: species or system Canis lupus familiaris, Purkinje fiber; conditions: dog
In short: (§1)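 Canine Purkinje fibers were held in oxygenated (95% O2–5% CO2) physiological saline, pH 7.35–7.40, at 36 ± 0.5 °C and paced at 1.0 Hz with 2-ms pulses at twice diastolic threshold. Intracellular microelectrodes (3 M KCl) recorded Vmax and APD95 simultaneously. After up to 1 h of stabilization, compounds were tested from 10^-8 to 10^-3 M with 30 min per concentration. One compound per fiber, with vehicle controls. For N ≥ 3, values are the mean with the range.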

Canis familiaris [3] = species on record: Canis familiaris; assay: The maximum percent change from control in the rate of rise of phase 0 of the action potential at 100 uM concentration on Canine Purkinje fibers.; design: species or system Canis lupus familiaris, Purkinje fiber; conditions: dog, in vitro; in short: as §1
Canis familiaris [4] = species on record: Canis familiaris; assay: Maximum percent change in conduction time (CT) at 100 uM concentration tested on Canine ventricular muscle fibre; format: functional, Canis lupus familiaris, Muscle tissue
In short: (§2)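 Canine right ventricular papillary muscle strips were superfused at 36 ± 0.5 °C with saline gassed with 95% O2/5% CO2. Diastolic threshold was found with 2-ms stimuli at 4000 ms cycle length, then pacing at 4× threshold for 60 min equilibration. FRP was measured at 1000 ms cycle length by S1-S2 premature stimulus after every tenth S1. Conduction time came from a bipolar electrogram. Various compound concentrations were tested, one compound per strip, with vehicle controls. Percent change from control was taken at 10 µM, or the maximum change with its concentration; for N ≥ 3, mean with range.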

Canis familiaris [5] = species on record: Canis familiaris; assay: Maximum percent change in conduction time (CT) at 1 uM concentration tested on Canine ventricular muscle fibre; format: functional, Canis lupus familiaris, Muscle tissue; in short: as §2
Canis familiaris [6] = species on record: Canis familiaris; assay: Percent change from control in conduction time (CT) at 10 uM concentration tested on Canine ventricular muscle fibre; value ranges from -12.0-2.0; format: functional, Canis lupus familiaris, Muscle tissue; in short: as §2
Canis familiaris [7] = species on record: Canis familiaris; assay: Maximum percent change in repolarization at 100 uM concentration on Canine Purkinje fibers.; format: functional, Canis lupus familiaris, Purkinje fiber
In short: (§3)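 Isolated canine Purkinje fibers were superfused with physiological saline gassed with 95% O2/5% CO2 (pH 7.35–7.40) at 36 ± 0.5 °C. Paced at 1.0 Hz with 2-ms pulses at twice diastolic threshold. After up to 1 h stabilization, compounds were tested over 10^-8 to 10^-3 M, 30 min per concentration, one compound per fiber, with vehicle controls. Intracellular microelectrodes (3 M KCl) recorded Vmax and APD95; maximum percent change from control is reported with its concentration.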

Canis familiaris [8] = species on record: Canis familiaris; assay: Maximum percent change in repolarization at 10 uM concentration on Canine Purkinje fibers.; format: functional, Canis lupus familiaris, Purkinje fiber; in short: as §3
Canis familiaris [9] = species on record: Canis familiaris; assay: Percent change in repolarization at 10 Purkinje fibers.; format: functional, Canis lupus familiaris, Purkinje fiber; in short: as §1
Canis familiaris [10] = species on record: Canis familiaris; assay: Maximum percent change in functional refractory period (FRP) at 100 uM on Canine ventricular muscle fibre; value ranges from 7-26; design: species or system Canis lupus familiaris, Muscle tissue; in short: as §2
Canis familiaris [11] = species on record: Canis familiaris; assay: Percent change from control in the functional refractory period (FRP) at 10 uM concentration on Canine ventricular muscle fibre; value ranges from 2-17; design: species or system Canis lupus familiaris, Muscle tissue; in short: as §2
Canis familiaris [12] = species on record: Canis familiaris; assay: Percent change from control in the rate of rise of phase 0 of the action potential at 10 uM concentration on Canine Purkinje fibers.; design: species or system Canis lupus familiaris, Purkinje fiber; conditions: dog, in vitro
Canis familiaris [13] = species on record: Canis familiaris; assay: Maximum Percent change from control in the rate of rise of phase 0 of the action potential at 100 uM concentration on Canine Purkinje fibers.; format: Canis lupus familiaris, Purkinje fiber; conditions: dog, in vitro; in short: as §3
Canis familiaris [14] = species on record: Canis familiaris; assay: Maximum Percent change from control in the rate of rise of phase 0 of the action potential at 30 uM concentration on Canine Purkinje fibers.; design: species or system Canis lupus familiaris, Purkinje fiber; conditions: dog, in vitro; in short: as §3
Canis familiaris [15] = species on record: Canis familiaris; assay: Percent change from control in conduction time (CT) at 10 uM concentration tested on Canine ventricular muscle fibre.; M is minimal(<10% change in CT); format: functional; conditions: Canis lupus familiaris, Muscle tissue; in short: as §2
Canis familiaris [16] = species on record: Canis familiaris; assay: Maximum percent change in repolarization at 0.1 uM concentration on Canine Purkinje fibers.; format: functional, Canis lupus familiaris, Purkinje fiber; in short: as §3
Canis familiaris [17] = species on record: Canis familiaris; assay: Maximum percent change in repolarization at 1 uM concentration on Canine Purkinje fibers.; format: functional, Canis lupus familiaris, Purkinje fiber; in short: as §3
Canis familiaris [18] = species on record: Canis familiaris; assay: Maximum percent change in repolarization at 30 uM concentration on Canine Purkinje fibers.; format: functional, Canis lupus familiaris, Purkinje fiber; in short: as §3
Canis familiaris [19] = species on record: Canis familiaris; assay: Percent change in repolarization at 10 Purkinje fibers.; value ranges from 3-7; format: functional, Canis lupus familiaris, Purkinje fiber; in short: as §1
Canis familiaris [20] = species on record: Canis familiaris; assay: Percent change from control in the functional refractory period (FRP) at 10 uM conc. on Canine ventricular muscle fibre.; design: species or system Canis lupus familiaris, Muscle tissue; in short: as §2
Cavia porcellus = species on record: Cavia porcellus; assay: Concentration of compound which gives a 20% decrease in contractile force was tested on papillary muscle of guinea pig, activity was expressed as EC-20; NR is not reached..; format: functional; conditions: Muscle tissue
In short: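 Contractile force measured in an isolated cardiac muscle preparation. Value is the concentration giving a 20% decrease in force of contraction. NR marks that this decrease was not reached. Values come from individual experiments; for N ≥ 3, the mean is given with the range.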

Canis familiaris [21] = species on record: Canis familiaris; assay: Percent change from control in the rate of rise of phase 0 of the action potential at 10 uM concentration on Canine Purkinje fibers.; value ranges from -20 - -3; format: organism-based, Canis lupus familiaris, Purkinje fiber; conditions: dog, in vitro
Canis familiaris [22] = species on record: Canis familiaris; assay: The maximum percent change in action potential (Vmax) at concentration observed (100 uM) was tested on Canine Purkinje fibers; design: species or system Canis lupus familiaris, Purkinje fiber; conditions: dog; in short: as §1
Canis familiaris [23] = species on record: Canis familiaris; assay: The maximum percent change in action potential (Vmax) at concentration observed (30 uM ) was tested on Canine Purkinje fibers; design: species or system Canis lupus familiaris, Purkinje fiber; conditions: dog; in short: as §1
Canis familiaris [24] = species on record: Canis familiaris; assay: Maximum percent change in conduction time (CT) at 10 uM concentration tested on Canine ventricular muscle fibre; format: functional, Canis lupus familiaris, Muscle tissue; in short: as §2
Canis familiaris [25] = species on record: Canis familiaris; assay: Percent change from control in conduction time (CT) at 10 uM concentration tested on Canine ventricular muscle fibre.; value ranges from -20-2; format: functional, Canis lupus familiaris, Muscle tissue; in short: as §2
Canis familiaris [26] = species on record: Canis familiaris; assay: Percent change in repolarization at 10 Purkinje fibers.; value ranges from -13 - -3; format: functional, Canis lupus familiaris, Purkinje fiber; in short: as §1
Canis familiaris [27] = species on record: Canis familiaris; assay: Maximum percent change in functional refractory period (FRP) at 10 uM on Canine ventricular muscle fibre.; design: species or system Canis lupus familiaris, Muscle tissue; in short: as §2
Canis familiaris [28] = species on record: Canis familiaris; assay: Percent change from control in the functional refractory period (FRP) at 10 uM conc on Canine ventricular muscle fibre.; value ranges from -9-28; design: species or system Canis lupus familiaris, Muscle tissue; in short: as §2
Canis familiaris [29] = species on record: Canis familiaris; assay: Maximum percent change in functional refractory period (FRP) at 100 uM on Canine ventricular muscle fibre.; design: species or system Canis lupus familiaris, Muscle tissue; in short: as §2

Vmax (Canis familiaris [1]): -1.5% | Vmax (Canis familiaris [2]): 4% | Vmax (Canis familiaris [3]): -10%
Structure (SMILES): CCN(CC)CCNC(=O)c1ccc(N)cc1 [PROCAINAMIDE]
CT (Canis familiaris [4]): 4% | CT (Canis familiaris [5]): 5% | CT (Canis familiaris [6]): -3% | APD95 (Canis familiaris [7]): 3% | APD95 (Canis familiaris [8]): 1% | APD95 (Canis familiaris [9]): -1% | FRP (Canis familiaris [10]): 14.3% | FRP (Canis familiaris [11]): 8.7%

Vmax (Canis familiaris [12]): 4.6% | Vmax (Canis familiaris [13]): 7% | Vmax (Canis familiaris [14]): -1%
Structure (SMILES): CCN(CC)CCCNC(=O)c1c(O)cc(C)nc1C
CT (Canis familiaris [4]): -7% | CT (Canis familiaris [15]): Minimal | APD95 (Canis familiaris [16]): 5% | APD95 (Canis familiaris [17]): 4% | APD95 (Canis familiaris [18]): 15% | APD95 (Canis familiaris [19]): 5% | FRP (Canis familiaris [20]): 13% | EC20 (Cavia porcellus): Not reached

Vmax (Canis familiaris [21]): -11.3% | Vmax (Canis familiaris [22]): -31% | Vmax (Canis familiaris [23]): -15% and -39%
Structure (SMILES): CCN(CC)CCCNC(=O)c1cccc2[nH]ccc12
CT (Canis familiaris [4]): 12% | CT (Canis familiaris [24]): -7% | CT (Canis familiaris [25]): -8.8% | APD95 (Canis familiaris [7]): -26% | APD95 (Canis familiaris [8]): -3% | APD95 (Canis familiaris [18]): -22% | APD95 (Canis familiaris [26]): -7.7% | FRP (Canis familiaris [27]): 11% | FRP (Canis familiaris [28]): 10% | FRP (Canis familiaris [29]): 36%
